Compound activity deposited in PubChem BioAssay by The Scripps Research Institute Molecular Screening Center.
OX1R antag-1: blocks the human orexin 1 receptor; inhibition, % at 5 µM; CHO/OX1R cells, Fluo-8 calcium fluorescence, orexin A; hit rate 0.43% among 330,000; O43613;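 active = inhibition above its plate's threshold, mean inhibition of all tested compounds on the plate plus 3 SD, cut at about 37% in these data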
OX1R antag-2: antagonists of human orexin 1 receptor (OX1R); O43613; OX1R-expressing cells, FRET antagonist read-out; inhibition, % at 6.6 µM; hit rate 1.8% among 330,000; AID 485270; in the data active = inhibition mostly above about 38%, no sharp cut-off; inactive = mostly below about 40%
OXTR potentiator: potentiators of human oxytocin receptor; P30559; CHO-OTR cells, Fluo-8 calcium fluorescence, potentiator mode; 0% = oxytocin EC15, 100% = EC100; activation, % at 3 µM; hit rate 0.061% among 320,000;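 active = activation above that plate's cutoff, the mean activation of tested compounds plus 3 SD, cut at about 6.6% in these data, passing the limit was not always enough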
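Assay system: CHO-OTR cells, human receptor / Also added: oxytocin at about EC15, sub-maximal agonist stimulus / Dosing: single dose, 3.0 µM nominal final compound concentration / Incubation: 6 min pre-incubation, 100 s read / Technique: Fluo-8 calcium dye fluorescence / Read-out: % activation vs EC15 and EC100 oxytocin / Benchmarks: EC15 oxytocin low, 75 nM oxytocin high / Replicates: singlicate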
CHO parental Ca: counter-screen for OX1R antagonists: effect in parental CHO cells; parental CHO-K1, ATP-induced calcium, Fluo-8 fluorescence; inhibition, % at 5.6 µM; hit rate 0.63% among 330,000;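 active = inhibition above that plate's mean sample inhibition plus 3 SD, cut at about 26% in these data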
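Test system: parental CHO cells; detection: calcium-sensitive Fluo-8 fluorescence; evaluation: percent inhibition of calcium signal; also added: ATP as calcium-mobilizing challenge; repeats: one well per compound; control set: ATP-challenged DMSO wells low, unchallenged DMSO wells high; compound: single nominal dose of 5.6 µM per compound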
OXTR ag: activates the human oxytocin receptor | P30559 | CHO-OTR cells, Fluo-8 calcium fluorescence; normalized: DMSO 0%, oxytocin 100% | activation, % at 3 µM | hit rate 0.32% among 320,000;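 active = activation above the mean of all tested compounds plus 3 SD, cutoff set per screening run, cut at about 20% in these data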;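 also: peak over basal fluorescence ratio from a 100 s FLIPR kinetic read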
V1R ag counter: V1a receptor agonism, counter-screen for OXTR agonists; P37288; CHO-V1R cells, Fluo-8 calcium fluorescence, agonist mode; 0% DMSO, 100% 3 nM vasopressin; activation, % at 3 µM; hit rate 0.25% among 320,000; AID 2797;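 active = activation above the mean activation of all tested compounds plus 3 SD, per screening run, cut at about 20% in these data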;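 also: signal is peak over basal fluorescence ratio across a 100 second FLIPR read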
Target sequence (P37288 whole entry, looked up): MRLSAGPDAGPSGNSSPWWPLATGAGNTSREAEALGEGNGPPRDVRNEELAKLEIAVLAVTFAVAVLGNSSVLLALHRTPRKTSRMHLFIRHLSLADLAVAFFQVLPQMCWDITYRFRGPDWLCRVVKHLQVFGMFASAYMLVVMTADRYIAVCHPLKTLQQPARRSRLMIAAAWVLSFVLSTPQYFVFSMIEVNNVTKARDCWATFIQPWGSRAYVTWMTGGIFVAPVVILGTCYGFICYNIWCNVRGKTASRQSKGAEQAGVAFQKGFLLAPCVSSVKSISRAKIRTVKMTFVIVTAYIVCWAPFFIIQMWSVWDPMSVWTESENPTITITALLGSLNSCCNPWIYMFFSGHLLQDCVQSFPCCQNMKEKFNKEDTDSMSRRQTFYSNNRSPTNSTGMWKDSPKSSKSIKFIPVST
OX1R HTRF conf: confirmation of human orexin 1 receptor antagonists, HTRF format; AID 492964; hit rate 49% among 1,800; OX1R-expressing cells, HTRF antagonist assay; inhibition, % at 6.6 µM; shares compounds with OX1R antag-2; in the data active = inhibition above about 55%;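 also: CHO cells expressing OX1R stimulated with orexin A at about EC80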
CHO-K1 HTRF: counter-screen for OX1R antagonists: effect in parental CHO-K1 cells. shares compounds with OX1R antag-2. HTRF counterscreen. inhibition, % at 6.6 µM. hit rate 48% among 1,800. AID 493232; in the data active = inhibition above about 17%
Numbers stand for hits. Only some compounds are listed: those with a hit (about 2.6% of all), similar ones and a draw of the others.

What do the screens show for `O=C(CSc1cccc2cccc(Cl)c12)NC1=NCCS1`?
OX1R antag-1: inactive; OX1R antag-2: 112; OXTR potentiator: inactive; CHO parental Ca: inactive; OXTR ag: inactive; V1R ag counter: inactive; OX1R HTRF conf: inactive; CHO-K1 HTRF: inactive

How did O=C1C=C(N2CCCCC2)c2ccccc2C1=O do in these assays?
OX1R antag-1: inactive; OX1R antag-2: 84; OXTR potentiator: inactive; CHO parental Ca: inactive; OXTR ag: inactive; V1R ag counter: inactive; OX1R HTRF conf: 66; CHO-K1 HTRF: 110

Results for O=C(COC(=O)c1cc(-c2ccncc2)nc2ccccc12)Nc1ccc2c(c1)OCO2 ?
OX1R antag-1: inactive; OX1R antag-2: 152; OXTR potentiator: inactive; CHO parental Ca: inactive; OXTR ag: inactive; V1R ag counter: inactive; OX1R HTRF conf: inactive; CHO-K1 HTRF: 24

What do the screens show for `O=C(COc1ccc2ccccc2c1)Nc1cccc2cccnc12`?
OX1R antag-1: inactive; OX1R antag-2: 81; OXTR potentiator: inactive; CHO parental Ca: inactive; OXTR ag: inactive; V1R ag counter: inactive; OX1R HTRF conf: inactive; CHO-K1 HTRF: inactive

How did O=C1CN(C(=O)CSc2ccccn2)c2ccccc2N1 do in these assays?
OX1R antag-1: inactive; OX1R antag-2: inactive; OXTR potentiator: inactive; CHO parental Ca: inactive; OXTR ag: inactive; V1R ag counter: inactive

How did CN(Cc1c(C(=O)N/N=C/c2ccccc2F)nnn1-c1nonc1N)c1ccccc1 do in these assays?
OX1R antag-1: inactive; OX1R antag-2: inactive; OXTR potentiator: inactive; CHO parental Ca: inactive; OXTR ag: inactive; V1R ag counter: inactive

Results for COc1cccc(C(=O)/C(C#N)=N/Nc2cccc(-c3ccnc(C)n3)c2)c1 ?
OX1R antag-1: inactive; OX1R antag-2: 77; OXTR potentiator: inactive; CHO parental Ca: inactive; OXTR ag: inactive; V1R ag counter: inactive; OX1R HTRF conf: inactive; CHO-K1 HTRF: 18

What do the screens show for `CCn1c(=O)c(C(=O)NNC(=O)Cc2ccccc2)c(O)c2ccccc21`?
OX1R antag-1: inactive; OX1R antag-2: inactive; OXTR potentiator: inactive; CHO parental Ca: inactive; OXTR ag: inactive; V1R ag counter: inactive

How did O=C1c2ccccc2C(=O)c2[nH]c(=O)[nH]c21 do in these assays?
OX1R antag-1: inactive; OX1R antag-2: 82; OXTR potentiator: inactive; CHO parental Ca: inactive; OXTR ag: inactive; V1R ag counter: inactive; OX1R HTRF conf: 71; CHO-K1 HTRF: 109

What do the screens show for `CCCc1cc(=O)[nH]c(Nc2ccc3c(c2)OCCO3)n1`?
OX1R antag-1: inactive; OX1R antag-2: inactive; OXTR potentiator: inactive; CHO parental Ca: inactive; OXTR ag: inactive; V1R ag counter: inactive

Results for Cc1cc(OCC(=O)Nc2ccccc2C(N)=O)c2c(C)cc(=O)oc2c1 ?
OX1R antag-1: inactive; OX1R antag-2: inactive; OXTR potentiator: inactive; CHO parental Ca: inactive; OXTR ag: inactive; V1R ag counter: inactive

Results for Cc1ccc2[nH]c3c(=O)n(CC(=O)Nc4ccccc4N4CCN(C)CC4)ncc3c2c1 ?
OX1R antag-1: inactive; OX1R antag-2: inactive; OXTR potentiator: inactive; CHO parental Ca: inactive; OXTR ag: inactive; V1R ag counter: inactive

Results for Cc1nc2ccccc2c2oc(C(=O)Nc3ccc4c(c3)OCCO4)cc12 ?
OX1R antag-1: inactive; OX1R antag-2: 95; OXTR potentiator: inactive; CHO parental Ca: inactive; OXTR ag: inactive; V1R ag counter: inactive; OX1R HTRF conf: 89; CHO-K1 HTRF: inactive

What do the screens show for `CC1CCc2nc(NC(=O)CSc3nc4ccccc4o3)sc2C1` (stereo not given)?
OX1R antag-1: inactive; OX1R antag-2: 89; OXTR potentiator: inactive; CHO parental Ca: inactive; OXTR ag: inactive; V1R ag counter: inactive; OX1R HTRF conf: inactive; CHO-K1 HTRF: inactive

How did CN1CCN(Cc2c(O)ccc3cc(-c4ccccn4)c(=O)oc23)CC1 do in these assays?
OX1R antag-1: inactive; OX1R antag-2: 81; OXTR potentiator: inactive; CHO parental Ca: inactive; OXTR ag: inactive; V1R ag counter: inactive; OX1R HTRF conf: inactive; CHO-K1 HTRF: 33
